We go through 17 molecules from ChEMBL document CHEMBL1139452, “Synthesis and structure-activity relationships of 5,6,7,8-tetrahydro-4H-thieno[3,2-b]azepine derivatives: novel arginine vasopressin antagonists” (J Med Chem, 2004).

Assay [1] concerns the target Vasopressin V2 receptor (Rattus norvegicus, UniProt Q00788). Put plainly: Inhibitory activity against arginine vasopressin V2 receptor using [3H]AVP as radioligand in rat […] medulla. Format: tissue-based. The method in brief:
(§1)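 Competition binding on plasma membrane preparations, with [3H]AVP (80 Ci/mmol, 1–2 nM) and graded test compound, in 100 mM Tris-HCl pH 7.5, 5 mM MgCl2, 1 mM EDTA, 0.1% BSA, ≤1% final DMSO. Incubated 20 min at 37 °C, stopped with ice-cold Tris pH 8.0, filtered on GF/B. Nonspecific binding: 1 μM AVP. IC50 by regression of displacement curves; n = 3, mean ± SEM.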

For assay [2], the target named is Vasopressin V1 receptor (Rattus norvegicus, UniProt P48974+P30560). In words: Inhibitory activity against arginine vasopressin V1 receptor using [3H]AVP as radioligand in rat liver. The method in brief: as §1
The target in assay [3] is Vasopressin V2 receptor (Homo sapiens, UniProt P30518). In words: Inhibitory activity against human recombinant arginine vasopressin V2 receptor using [3H]AVP as radioligand in CHO cells. It counts as cell-based. The method, boiled down: as §1
For assay [4], the target named is Vasopressin V1 receptor (Homo sapiens, UniProt P37288+P47901). Put plainly: Inhibitory activity against arginine vasopressin V1 receptor using [3H]AVP as radioligand in human platelet. The method in brief: as §1
The subject of assay [5] is Rattus norvegicus. Put plainly: Diuretic effect was determined after peroral administration at a dose of 10 mg/kg in rats. Format: functional, Urine. The following applies: route oral. The method in brief: (§2)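 Male Sprague Dawley rats (250–350 g) fasted 16–20 h, some also without water for 16–20 h. Compound or vehicle given orally. Spontaneously voided urine collected over 4 h in metabolic cages and reported as mL/4 h; n = 3, mean ± SEM.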

Assay [6] has as its system Rattus norvegicus. Put plainly: Antagonistic effect against AVP-induced hypertension in rats after intravenous administration. It counts as functional. The following applies: read-out: ID50 (the source's name). The method, boiled down: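 Male Sprague Dawley rats (250–350 g) under urethane anaesthesia (1.3 g/kg ip), with femoral artery and vein catheters, held at 37 °C. Compound or vehicle given iv (1 mL/kg) 2 min before AVP 30 mU/kg iv. ID50 is the dose inhibiting the maximal pressor response by 50%; n = 3, mean ± SEM.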

In assay [7] the test system is Rattus norvegicus. Put plainly: Diuretic effect was determined after peroral administration at a dose of 30 mg/kg in rats. Format: functional, Urine. The following applies: route oral. The method in brief:
as §2

As usually defined, the IC50 is the concentration at which inhibition is half-maximal.

Vasopressin V2 receptor (Homo sapiens, UniProt P30518), sequence (P30518 whole entry): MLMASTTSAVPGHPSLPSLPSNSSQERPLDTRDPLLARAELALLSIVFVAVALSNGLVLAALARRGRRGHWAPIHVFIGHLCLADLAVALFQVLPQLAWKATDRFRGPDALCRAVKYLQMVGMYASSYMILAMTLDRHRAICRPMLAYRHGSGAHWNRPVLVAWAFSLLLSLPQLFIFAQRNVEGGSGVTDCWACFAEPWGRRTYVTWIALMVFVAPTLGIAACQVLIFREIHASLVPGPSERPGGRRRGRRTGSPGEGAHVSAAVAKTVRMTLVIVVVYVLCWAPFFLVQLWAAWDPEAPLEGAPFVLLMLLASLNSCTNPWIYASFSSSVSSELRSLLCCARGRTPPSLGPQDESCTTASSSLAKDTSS
Vasopressin V2 receptor (Rattus norvegicus, UniProt Q00788), sequence (Q00788 whole entry): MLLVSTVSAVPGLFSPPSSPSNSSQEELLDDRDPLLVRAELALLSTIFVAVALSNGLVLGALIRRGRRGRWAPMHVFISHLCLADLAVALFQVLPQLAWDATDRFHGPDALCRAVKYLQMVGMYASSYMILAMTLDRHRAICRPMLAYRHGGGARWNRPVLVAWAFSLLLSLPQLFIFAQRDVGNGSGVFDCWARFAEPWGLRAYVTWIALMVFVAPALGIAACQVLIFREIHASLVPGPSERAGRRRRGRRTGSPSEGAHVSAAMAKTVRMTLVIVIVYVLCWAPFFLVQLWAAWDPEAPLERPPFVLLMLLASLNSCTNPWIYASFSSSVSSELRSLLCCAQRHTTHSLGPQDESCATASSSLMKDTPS

On to `O=C(Nc1ccc(C(=O)N2CCCN(Cc3cccnc3)c3sccc32)cc1)c1ccccc1-c1ccccc1`, for which the IC50 in assay [1] was 30 nM; in assay [2], 500 nM; in assay [3], 60 nM; in assay [4] it was 700 nM. This molecule also registered a Urine volume in assay [5] of 1.2 ml 4hr-1. Also, in assay [6], the ED50 was determined as 0.14 mg/kg.
In the case of `COc1cc(C(=O)N2CCCC(N(C)C)c3sccc32)ccc1NC(=O)c1ccccc1-c1ccccc1` (stereo not given), the IC50 in assay [1] is 10 nM; in assay [2], 2000 nM; in assay [3] it was 20 nM; in assay [4] it was 3000 nM. In addition, the values for the Urine volume in assay [7] and in assay [5] were 12 ml 4hr-1 and 9.3 ml 4hr-1, respectively. In assay [6], the ED50 is more than 0.3 mg/kg.
`O=C(Nc1ccc(C(=O)N2CCCN(CCN3CCCC3)c3sccc32)cc1)c1ccccc1-c1ccccc1`: the 50% inhibitory concentration (IC50) was 10 nM in assay [1], 200 nM in assay [2], 200 nM in assay [3] and 800 nM in assay [4]. Moreover, in assay [5], the Urine volume was determined as 6.3 ml 4hr-1. For the same molecule, the ED50 in assay [6] is more than 0.3 mg/kg.
For the molecule `CN(C)CCN(C)CCCCOc1cc(C(=O)N2CCCCc3sccc32)ccc1NC(=O)c1ccccc1-c1ccccc1`, the IC50 in assay [1] came out at 8 nM; in assay [2], 20 nM; in assay [3], 80 nM; in assay [4] it was 5 nM. The Urine volume in assay [5] is 10.2 ml 4hr-1. For the same molecule, in assay [6], the ED50 was found to be 0.02 mg/kg.
Turning to `CN1CCN(CCN2CCCN(C(=O)c3ccc(NC(=O)c4ccccc4-c4ccccc4)cc3)c3ccsc32)CC1`, the IC50 was 10 nM in assay [1], 200 nM in assay [2], 50 nM in assay [3] and 1000 nM in assay [4]. Moreover, in assay [5], the Urine volume is given as 7.4 ml 4hr-1. Further, the ED50 in assay [6] was more than 0.3 mg/kg.
In the case of `CN(C)C1CCN(C(=O)COc2cc(C(=O)N3CCCCc4sccc43)ccc2NC(=O)c2ccccc2-c2ccccc2)CC1`, the IC50 is 4 nM in assay [1], 20 nM in assay [2], 8 nM in assay [3] and 50 nM in assay [4]. Further, the Urine volume in assay [5] is given as 15 ml 4hr-1. Moreover, the ED50 in assay [6] was determined as 0.02 mg/kg.
`O=C(Nc1ccc(C(=O)N2CCCN(Cc3ccccc3)c3sccc32)cc1)c1ccccc1-c1ccccc1`: the IC50 turned out to be 70 nM in assay [1], 500 nM in assay [2], 80 nM in assay [3] and 400 nM in assay [4]. Further, the ED50 in assay [6] was more than 0.3 mg/kg.
`CN1CCCN(CC(=O)N2CCCN(C(=O)c3ccc(NC(=O)c4ccccc4-c4ccccc4)cc3)c3ccsc32)CC1`: the IC50 in assay [1] was 100 nM; in assay [2], more than 10000 nM; in assay [3] it was more than 10000 nM; in assay [4], more than 10000 nM.
With `CCN(CC)C1CCN(C(=O)CCCOc2cc(C(=O)N3CCCCc4sccc43)ccc2NC(=O)c2ccccc2-c2ccccc2)CC1`, the IC50 in assay [1] turned out to be 6 nM; in assay [2], 4 nM; in assay [3] it was 9 nM; in assay [4], 4 nM. The same molecule returned a Urine volume in assay [5] of 18 ml 4hr-1. The ED50 in assay [6] was 0.01 mg/kg.
In the case of `O=C(Nc1ccc(C(=O)N2CCCCc3sccc32)cc1OCCCC(=O)N1CCC(N2CCCCC2)CC1)c1ccccc1-c1ccccc1`, the IC50 in assay [1] stood at 20 nM; in assay [2] it was 20 nM; in assay [3] it was 30 nM; in assay [4], 10 nM. The molecule also came in with a Urine volume in assay [5] of 8 ml 4hr-1. The ED50 in assay [6] stood at 0.03 mg/kg.
In the case of `CN1CCN(CCCCOc2cc(C(=O)N3CCCCc4sccc43)ccc2NC(=O)c2ccccc2-c2ccccc2)CC1`, the IC50 in assay [1] was 7 nM; in assay [2] it was 3 nM; in assay [3], 1 nM; in assay [4] it was 5 nM. In assay [5], this molecule came in with a Urine volume of 16.9 ml 4hr-1. For the same molecule, in assay [6], the ED50 was less than 0.01 mg/kg.
Regarding `CN1CCCN(C(=O)CCCOc2cc(C(=O)N3CCCCc4sccc43)ccc2NC(=O)c2ccccc2-c2ccccc2)CC1`, the IC50 in assay [1] is 3 nM; in assay [2], 20 nM; in assay [3], 10 nM; in assay [4], 50 nM. In assay [5], the Urine volume was 19.1 ml 4hr-1. Further, in assay [6], the ED50 came to 0.008 mg/kg.
Consider `O=C(Nc1ccc(C(=O)N2CCCCc3sccc32)cc1O)c1ccccc1-c1ccccc1`, for which the IC50 in assay [1] was less than 10 nM; in assay [2] it was 200 nM; in assay [3], less than 10 nM; in assay [4] it was 60 nM. Further, the Urine volume in assay [5] is 2.3 ml 4hr-1. Also, the ED50 in assay [6] is 0.04 mg/kg.
Turning to `CN1CCCN(CCCOc2cc(C(=O)N3CCCCc4sccc43)ccc2NC(=O)c2ccccc2-c2ccccc2)CC1`, the IC50 in assay [1] is less than 1 nM; in assay [2], 2 nM; in assay [3] it was 2 nM; in assay [4], less than 1 nM. The same molecule gave a Urine volume in assay [5] of 18.3 ml 4hr-1. The ED50 in assay [6] is 0.03 mg/kg.
Consider `CN1CCN(C(=O)CCCOc2cc(C(=O)N3CCCCc4sccc43)ccc2NC(=O)c2ccccc2-c2ccccc2)CC1`, for which the concentration for half-maximal inhibition (IC50) in assay [1] worked out at 1 nM; in assay [2] it was 20 nM; in assay [3], 6 nM; in assay [4] it was 10 nM. The molecule also yielded a Urine volume in assay [5] of 17.6 ml 4hr-1. Besides, the ED50 in assay [6] was 0.03 mg/kg.
In the case of `CN(C)C1CCN(C(=O)CCCOc2cc(C(=O)N3CCCCc4sccc43)ccc2NC(=O)c2ccccc2-c2ccccc2)CC1`, the concentration for half-maximal inhibition (IC50) in assay [1] is 3 nM; in assay [2], 6 nM; in assay [3], 20 nM; in assay [4], 3 nM. Besides, in assay [5], the Urine volume stood at 22 ml 4hr-1. Further, the ED50 in assay [6] is 0.005 mg/kg.
Regarding `CN(C)CCN1CCCN(C(=O)c2ccc(NC(=O)c3ccccc3-c3ccccc3)cc2)c2ccsc21`, the IC50 in assay [1] was found to be 20 nM; in assay [2], 300 nM; in assay [3], 80 nM; in assay [4] it was 400 nM. In assay [5], the Urine volume came to 6.7 ml 4hr-1. For the same molecule, the ED50 in assay [6] is 0.31 mg/kg.
